From PubChem
ALR inh: blocks human ALR sulfhydryl oxidase activity | P55789 | purified ALR, DTT oxidation, H2O2 HRP-luminol luminescence | 290,000 compounds, 3.8% hits | inhibition, % (test concentration not listed);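 active = mean replicate inhibition above about 79%, with every replicate also reaching it, limit read from the data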
Target sequence (P55789 whole entry, looked up): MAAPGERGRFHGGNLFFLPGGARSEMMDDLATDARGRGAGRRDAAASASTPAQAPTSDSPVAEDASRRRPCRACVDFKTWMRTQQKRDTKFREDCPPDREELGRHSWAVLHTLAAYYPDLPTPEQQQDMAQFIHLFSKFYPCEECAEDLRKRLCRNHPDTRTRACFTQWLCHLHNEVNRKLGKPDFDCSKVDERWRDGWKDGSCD
HSF-1 act: increases HSF-1 driven luciferase reporter signal | NIH3T3-HGL HSF-1 luciferase reporter, MG132, 8 h; 100% = twice DMSO control signal | activation, % at 9 µM | 300,000 compounds, 1.7% hits;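 active = mean replicate activation of at least 50% with a set share of replicates each reaching 50%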
HSF1 inh: HSF1 inhibition; NIH3T3-HGL HSE-luciferase, MG132-induced, luminescence 8 h; stronger effect = lower value; activity change, negative = inhibition, % at 7.5 µM (by protocol); 300,000 compounds, 0.77% hits; AID 2098;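 active = more than half of replicate wells show activity change below -50%, luminescence cut by over half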;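 also: luciferase reports HSF-1 transcriptional activity via heat shock element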
core dimer inh: blocks dimerization of HCV core protein; TR-FRET GST/Flag-core106 dimerization, 1536-well; inhibition, % at 5 µM; 300,000 compounds, 0.33% hits;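 active = inhibition above the mean of all tested compounds plus 3 SD, set per screening campaign, cut at about 45% in these data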
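Assay system: Tagged HCV core106 pair (GST and Flag) | Buffer or medium: KF-containing HEPES buffer, pH 7.45, DTT, CHAPS, BSA | Also added: Eu donor and XL665 acceptor anti-tag antibodies | Dosing: One concentration, 5 µM, in 0.5% DMSO | Timing: 4 h at 22.5 °C | Technique: TR-FRET 671 and 617 nm emission | Repeats: Singlicate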
AI-2 QS mod: modulates the Vibrio harveyi AI-2 quorum sensing system; Vibrio harveyi JMH597 AI-2 luminescence/OD600 ratio, 9 h; stronger effect = lower value; strain lacks LuxN and CqsS sensors; 0 = neutral-control median; 300,000 compounds, 0.4% hits; activity change, % at 7.5 µM; in the data active = activity change below about -75%, passing the limit was not always enough;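 also: luminescence divided by OD600 gain over 9 h not by final OD600 alone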
PHOSPHO1 inh: PHOSPHO1 (human) inhibition; Q8TCT1; recombinant PHOSPHO1, absorbance phosphatase assay; inhibition, % at 13.3 µM; 290,000 compounds, 1.1% hits; AID 1565; in the data active = inhibition above about 60%
Target sequence (Q8TCT1 whole entry, looked up): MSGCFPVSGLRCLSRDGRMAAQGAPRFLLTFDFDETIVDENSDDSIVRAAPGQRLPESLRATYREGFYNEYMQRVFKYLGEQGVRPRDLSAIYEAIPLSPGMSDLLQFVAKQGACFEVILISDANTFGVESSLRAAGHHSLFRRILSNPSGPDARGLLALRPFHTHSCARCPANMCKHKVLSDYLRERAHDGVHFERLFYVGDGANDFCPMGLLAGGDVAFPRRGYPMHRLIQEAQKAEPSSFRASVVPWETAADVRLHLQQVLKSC
Numbers stand for hits; n = inactive; u = inconclusive; x = no result given. Rows were chosen to be rich in hits. Some 6.8% of all compounds tested hit in one or more screens of this group.

SMILES	ALR inh	HSF-1 act	HSF1 inh	core dimer inh	AI-2 QS mod	PHOSPHO1 inh
COc1ccccc1N1CCN(C(c2cccs2)C(C)NC(=O)C(=O)N2CCOCC2)CC1 (stereo not given)	89	n	n	n	n	n
c1csc(-c2nc(CN3CCSCC3)cs2)c1	n	n	n	n	n	n
CC(C)Cn1nc(NS(=O)(=O)c2cccc3nonc23)c2cc3ccccc3nc21	97	n	n	n	n	n
CN(CC(=O)Nc1ccccc1Cl)C(=O)COC(=O)CSc1ccc(F)cc1	n	n	n	n	n	x
CCOC(=O)c1c(N)sc(C(=O)Nc2ccccc2F)c1C	n	95.0	n	n	n	n
NC(=O)c1cc2ccccc2oc1=NCc1ccccc1	n	n	n	n	n	n
COC(=O)[C@H](Cc1c[nH]c2ccccc12)NC(=O)NCc1ccccc1	n	n	n	n	n	n
CCOC(=O)n1ccc(C(=O)Nc2ccccc2F)n1	96.4	n	n	n	n	n
COc1ccccc1N1CCN(C(=O)CNC(=O)c2ccc(Cl)cc2Cl)CC1	n	n	n	n	n	n
CCO[C@H]1OC(C(=O)N2CCCCCCC2)=C[C@@H](c2coc3ccccc3c2=O)[C@@H]1CCCO	n	n	n	n	n	n
CCn1c(-c2ccccc2Cl)nn(CC(=O)Nc2ccccc2C)c1=S	n	n	n	n	n	100
O=S(=O)(NCC(c1ccco1)N1CCN(c2ccc(F)cc2)CC1)c1ccc(F)cc1 (stereo not given)	n	n	n	n	n	n
Cc1ccc(-c2nnc(CCC(=O)NCc3csc(C)n3)o2)s1	n	n	n	n	n	n
CCOC(=O)c1[nH]c2ccccc2c1N=CN(C)C	99	n	n	n	n	x
Cc1ccc(Cn2ccsc2=NC(=O)COC(=O)c2ccc(NC(=O)CC#N)cc2)cc1	n	n	n	n	n	x
CN1CCC(N(C)C(=O)c2cc(-c3ccccc3Cl)nc3ccccc23)CC1	n	x	x	x	x	x
O=C(NC1CC2CCCC(C1)N2C(=O)Nc1ccc(F)cc1)c1ccccc1 (stereo not given)	x	n	n	n	n	n
Cc1cc(C(=O)CCC(=O)NCC2COc3ccccc3O2)c(C)s1 (stereo not given)	x	n	n	n	n	x
COc1ccc(N2C(=O)CSC2c2ccccc2)cc1 (stereo not given)	97	n	n	n	n	n
Cc1ccc(S(=O)(=O)NNc2nc3ccccc3nc2C(F)(F)F)cc1	n	n	n	n	n	92
Cc1nc2ccc(NC(=O)CCS(=O)(=O)c3ccccc3)cc2s1	n	n	n	n	n	n
COc1ccc(C2=NN3C(C2)c2ccccc2OC32C(=O)N(C)c3ccccc32)cc1 (stereo not given)	n	92	n	65	n	n
COc1cccc(CNc2ccc3c(c2)ncn3C)c1OC	u	n	n	x	n	n
COc1ccc(C(CC(=O)c2ccc(C)cc2)C(C#N)C#N)cc1OC (stereo not given)	n	73	n	n	n	n
COc1ccccc1C(=O)Nc1cccc(SC)c1	x	n	n	n	n	n
SMILES	ALR inh	HSF-1 act	HSF1 inh	core dimer inh	AI-2 QS mod	PHOSPHO1 inh
CC12c3ccccc3C(c3ccccc31)C1C(=O)N(Cc3cccnc3)C(=O)[C@H]12 (stereo not given in full)	n	70	n	n	n	n
COC(=O)c1ccc(CNC(=O)CSc2nc3ccccc3[nH]2)cc1	n	n	n	n	n	n
CCOC(=O)c1[nH]c2ccc(F)cc2c1N=C(C)N(CC)CC	80	n	n	n	n	n
CN1C(C(=O)Nc2ccc(OC(F)(F)F)cc2)=CC(c2cccs2)=NS1(=O)=O	n	n	-74	n	n	n
COc1ccc(S(=O)(=O)N(C)c2ccc(OC(=O)C(C)Oc3ccc(F)cc3)cc2)cc1 (stereo not given)	n	n	n	n	n	x
C=CCc1c(C)nc(SC)nc1Nc1ccc(C(C)=O)cc1	n	n	n	n	n	74
CC(=O)Nc1ccc(NC(=O)C(C)n2nc(C)c([N+](=O)[O-])c2C)cc1 (stereo not given)	n	n	n	n	n	n
CCn1c(C)nc2cc(C(=O)NNC(=S)Nc3ccccc3Cl)ccc21	x	n	n	n	n	n
CN(C)c1nc(-c2cccnc2)nc(-c2ccccc2)c1C#N	n	n	n	x	n	x
Cc1oc(-c2ccc(Cl)cc2)cc1-c1nn2c(-c3ccco3)nnc2s1	x	x	x	x	x	92
O=C(NCCc1c[nH]c2ccccc12)C(=O)NCC1OCCCN1S(=O)(=O)c1cccs1 (stereo not given)	n	n	n	n	n	n
O=C(O)c1cc2ccccc2cc1Nc1ccccc1	99.4	n	n	n	n	n
O=C(Nc1ncc(Cc2cccc([N+](=O)[O-])c2)s1)c1ccco1	n	n	n	n	n	60.1
CC(=O)Nc1ccc(SCc2ncc(-c3ccccc3)o2)cc1	99	n	n	n	n	n
COc1ccc(N(CC(=O)Nc2cccc(C)c2)S(=O)(=O)c2c(C)noc2C)cc1	n	n	-69	n	n	n
O=C(NNC(=S)Nc1ccc(Cl)cc1)c1cccs1	96.8	u	n	n	n	n
CC(=O)N1CCN(CCS(=O)(=O)c2cc(Cl)ccc2Cl)CC1	n	x	x	x	x	x
O=C(O)c1nc(NCCc2ccccc2)ncc1Cl	x	n	n	n	n	n
CC(C)CC(NS(=O)(=O)c1ccccc1)C(=O)O (stereo not given)	n	n	n	n	n	n
O=C(COc1ccc(F)cc1Br)N1CCN(S(=O)(=O)/C=C/c2ccccc2)CC1	n	n	n	n	n	61.5
Cc1ccc(NC(=O)CSc2nc3nc(C)cc(C)c3c(=O)[nH]2)cc1	n	n	n	n	n	n
Cc1ccc(NC2c3ncccc3C(=O)N2C2CCCCC2)cc1C (stereo not given)	92	n	n	n	n	n
C=CCC(O)(CC=C)CNC(=O)C1CCC(=O)N(CCCc2ccccc2)C1 (stereo not given)	n	n	n	n	n	n
COC(=O)c1ccc2c(c1O)C(=O)c1ccccc1C2=O	n	100	n	n	n	n
CN(C)c1cccc(NC(=O)c2ccco2)c1	99.1	n	n	n	n	n
SMILES	ALR inh	HSF-1 act	HSF1 inh	core dimer inh	AI-2 QS mod	PHOSPHO1 inh
Cc1cccc(N2CCN(S(=O)(=O)c3ccc(-c4ccc(=O)[nH]n4)o3)CC2)c1C	n	n	n	n	n	n
CCN(CC)c1ccc(NC(=O)CSc2nnc3nc(C)cc(C)n23)cc1	99	n	n	n	n	n
COc1ccc(S(=O)(=O)CCC(=O)N2CCN(c3ccc([N+](=O)[O-])cc3)CC2)cc1	n	n	n	n	n	n
COc1ccccc1N=Cc1c(C)[nH]n(-c2ccc(C)cc2C)c1=O	n	n	n	n	n	n
CC(On1nnc2ccccc21)C(=O)N1CCN(Cc2ccccc2)CC1 (stereo not given)	n	n	n	n	n	80
O=C(NNC(=O)c1ccccc1O)c1ccc(S(=O)(=O)Nc2ccccc2)cc1	n	n	n	n	n	x
O=C(O)CCC(=O)NCCn1c(-c2ccccc2)csc1=Nc1ccccc1	92	69	n	n	n	n
